Measurements reported in ChEMBL document CHEMBL4680072, “Synthesis and evaluation of a radioiodinated 4,6-diaryl-3-cyano-2-pyridinone derivative as a survivin targeting SPECT probe for tumor imaging” (Bioorg Med Chem Lett, 2016).

What was measured:
[1] = Biodistribution in intestine of BALB/c nu/nu mouse xenografted with human MDA-MB-231 cells at 7.4 kBq, iv using [125I] labeled compound measured after 60 mins by gamma counter method; assay type: ADME, organism-based; conditions: in vivo, 1 h
In short: (§1)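 Radioactivity in each excised tissue is expressed as percent injected dose per gram (% ID/g). Each value is the mean (SD) of three tumor-bearing mice per time point (n = 3).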

[2] = Biodistribution in blood of BALB/c nu/nu mouse xenografted with human MDA-MB-231 cells at 7.4 kBq, iv using [125I] labeled compound measured after 180 mins by gamma counter method; assay type: ADME, organism-based; conditions: in vivo, 3 h; in short: as §1
[3] = Biodistribution in lung of BALB/c nu/nu mouse xenografted with human MDA-MB-231 cells at 7.4 kBq, iv using [125I] labeled compound measured after 60 mins by gamma counter method; assay type: ADME, organism-based; conditions: in vivo, 1 h; in short: as §1
[4] = Biodistribution in blood of BALB/c nu/nu mouse xenografted with human MDA-MB-231 cells at 7.4 kBq, iv using [125I] labeled compound measured after 30 mins by gamma counter method; assay type: ADME, organism-based; conditions: in vivo, 0.5 h; in short: as §1
[5] = Biodistribution in stomach of BALB/c nu/nu mouse xenografted with human MDA-MB-231 cells at 7.4 kBq, iv using [125I] labeled compound measured after 30 mins by gamma counter method; assay type: ADME, organism-based; conditions: in vivo, 0.5 h; in short: as §1
[6] = Biodistribution in spleen of BALB/c nu/nu mouse xenografted with human MDA-MB-231 cells at 7.4 kBq, iv using [125I] labeled compound measured after 60 mins by gamma counter method; assay type: ADME, organism-based; conditions: in vivo, 1 h; in short: as §1
[7] = Biodistribution in heart of BALB/c nu/nu mouse xenografted with human MDA-MB-231 cells at 7.4 kBq, iv using [125I] labeled compound measured after 60 mins by gamma counter method; assay type: ADME, organism-based; conditions: in vivo, 1 h; in short: as §1
[8] = Biodistribution in kidney of BALB/c nu/nu mouse xenografted with human MDA-MB-231 cells at 7.4 kBq, iv using [125I] labeled compound measured after 180 mins by gamma counter method; assay type: ADME, organism-based; conditions: in vivo, 3 h; in short: as §1
[9] = Biodistribution in liver of BALB/c nu/nu mouse xenografted with human MDA-MB-231 cells at 7.4 kBq, iv using [125I] labeled compound measured after 60 mins by gamma counter method; assay type: ADME, organism-based; conditions: in vivo, 1 h; in short: as §1
[10] = Biodistribution in brain of BALB/c nu/nu mouse xenografted with human MDA-MB-231 cells at 7.4 kBq, iv using [125I] labeled compound measured after 180 mins by gamma counter method; assay type: ADME, organism-based; conditions: in vivo, 3 h; in short: as §1
[11] = Biodistribution in intestine of BALB/c nu/nu mouse xenografted with human MDA-MB-231 cells at 7.4 kBq, iv using [125I] labeled compound measured after 30 mins by gamma counter method; assay type: ADME, organism-based; conditions: in vivo, 0.5 h; in short: as §1
[12] = Biodistribution in muscle of BALB/c nu/nu mouse xenografted with human MDA-MB-231 cells at 7.4 kBq, iv using [125I] labeled compound measured after 60 mins by gamma counter method; assay type: ADME, organism-based, Muscle tissue; conditions: in vivo, 1 h; in short: as §1
[13] = Biodistribution in heart of BALB/c nu/nu mouse xenografted with human MDA-MB-231 cells at 7.4 kBq, iv using [125I] labeled compound measured after 180 mins by gamma counter method; assay type: ADME, organism-based; conditions: in vivo, 3 h; in short: as §1
[14] = Biodistribution in lung of BALB/c nu/nu mouse xenografted with human MDA-MB-231 cells at 7.4 kBq, iv using [125I] labeled compound measured after 30 mins by gamma counter method; assay type: ADME, organism-based; conditions: in vivo, 0.5 h; in short: as §1
[15] = Biodistribution in stomach of BALB/c nu/nu mouse xenografted with human MDA-MB-231 cells at 7.4 kBq, iv using [125I] labeled compound measured after 180 mins by gamma counter method; assay type: ADME, organism-based; conditions: in vivo, 3 h; in short: as §1
[16] = Biodistribution in muscle of BALB/c nu/nu mouse xenografted with human MDA-MB-231 cells at 7.4 kBq, iv using [125I] labeled compound measured after 30 mins by gamma counter method; assay type: ADME, organism-based, Muscle tissue; conditions: in vivo, 0.5 h; in short: as §1
[17] = Biodistribution in pancreas of BALB/c nu/nu mouse xenografted with human MDA-MB-231 cells at 7.4 kBq, iv using [125I] labeled compound measured after 60 mins by gamma counter method; assay type: ADME, organism-based; conditions: in vivo, 1 h; in short: as §1
[18] = Biodistribution in brain of BALB/c nu/nu mouse xenografted with human MDA-MB-231 cells at 7.4 kBq, iv using [125I] labeled compound measured after 30 mins by gamma counter method; assay type: ADME, organism-based; conditions: in vivo, 0.5 h; in short: as §1
[19] = Biodistribution in pancreas of BALB/c nu/nu mouse xenografted with human MDA-MB-231 cells at 7.4 kBq, iv using [125I] labeled compound measured after 30 mins by gamma counter method; assay type: ADME, organism-based; conditions: in vivo, 0.5 h; in short: as §1
[20] = Biodistribution in liver of BALB/c nu/nu mouse xenografted with human MDA-MB-231 cells at 7.4 kBq, iv using [125I] labeled compound measured after 30 mins by gamma counter method; assay type: ADME, organism-based; conditions: in vivo, 0.5 h; in short: as §1
[21] = Biodistribution in pancreas of BALB/c nu/nu mouse xenografted with human MDA-MB-231 cells at 7.4 kBq, iv using [125I] labeled compound measured after 180 mins by gamma counter method; assay type: ADME, organism-based; conditions: in vivo, 3 h; in short: as §1
[22] = Biodistribution in stomach of BALB/c nu/nu mouse xenografted with human MDA-MB-231 cells at 7.4 kBq, iv using [125I] labeled compound measured after 60 mins by gamma counter method; assay type: ADME, organism-based; conditions: in vivo, 1 h; in short: as §1
[23] = Biodistribution in kidney of BALB/c nu/nu mouse xenografted with human MDA-MB-231 cells at 7.4 kBq, iv using [125I] labeled compound measured after 60 mins by gamma counter method; assay type: ADME, organism-based; conditions: in vivo, 1 h; in short: as §1
[24] = Biodistribution in tumor of BALB/c nu/nu mouse xenografted with human MDA-MB-231 cells at 7.4 kBq, iv using [125I] labeled compound measured after 30 mins by gamma counter method; assay type: ADME, organism-based, Neoplasm; conditions: in vivo, 0.5 h; in short: as §1
[25] = Biodistribution in spleen of BALB/c nu/nu mouse xenografted with human MDA-MB-231 cells at 7.4 kBq, iv using [125I] labeled compound measured after 30 mins by gamma counter method; assay type: ADME, organism-based; conditions: in vivo, 0.5 h; in short: as §1
[26] = Biodistribution in lung of BALB/c nu/nu mouse xenografted with human MDA-MB-231 cells at 7.4 kBq, iv using [125I] labeled compound measured after 180 mins by gamma counter method; assay type: ADME, organism-based; conditions: in vivo, 3 h; in short: as §1
[27] = Biodistribution in liver of BALB/c nu/nu mouse xenografted with human MDA-MB-231 cells at 7.4 kBq, iv using [125I] labeled compound measured after 180 mins by gamma counter method; assay type: ADME, organism-based; conditions: in vivo, 3 h; in short: as §1
[28] = Biodistribution in tumor of BALB/c nu/nu mouse xenografted with human MDA-MB-231 cells at 7.4 kBq, iv using [125I] labeled compound measured after 180 mins by gamma counter method; assay type: ADME, organism-based, Neoplasm; conditions: in vivo, 3 h; in short: as §1
[29] = Biodistribution in spleen of BALB/c nu/nu mouse xenografted with human MDA-MB-231 cells at 7.4 kBq, iv using [125I] labeled compound measured after 180 mins by gamma counter method; assay type: ADME, organism-based; conditions: in vivo, 3 h; in short: as §1
[30] = Biodistribution in blood of BALB/c nu/nu mouse xenografted with human MDA-MB-231 cells at 7.4 kBq, iv using [125I] labeled compound measured after 60 mins by gamma counter method; assay type: ADME, organism-based; conditions: in vivo, 1 h; in short: as §1
[31] = Biodistribution in brain of BALB/c nu/nu mouse xenografted with human MDA-MB-231 cells at 7.4 kBq, iv using [125I] labeled compound measured after 60 mins by gamma counter method; assay type: ADME, organism-based; conditions: in vivo, 1 h; in short: as §1
[32] = Biodistribution in heart of BALB/c nu/nu mouse xenografted with human MDA-MB-231 cells at 7.4 kBq, iv using [125I] labeled compound measured after 30 mins by gamma counter method; assay type: ADME, organism-based; conditions: in vivo, 0.5 h; in short: as §1
[33] = Biodistribution in muscle of BALB/c nu/nu mouse xenografted with human MDA-MB-231 cells at 7.4 kBq, iv using [125I] labeled compound measured after 180 mins by gamma counter method; assay type: ADME, organism-based, Muscle tissue; conditions: in vivo, 3 h; in short: as §1
[34] = Biodistribution in tumor of BALB/c nu/nu mouse xenografted with human MDA-MB-231 cells at 7.4 kBq, iv using [125I] labeled compound measured after 60 mins by gamma counter method; assay type: ADME, organism-based, Neoplasm; conditions: in vivo, 1 h; in short: as §1
[35] = Biodistribution in kidney of BALB/c nu/nu mouse xenografted with human MDA-MB-231 cells at 7.4 kBq, iv using [125I] labeled compound measured after 30 mins by gamma counter method; assay type: ADME, organism-based; conditions: in vivo, 0.5 h; in short: as §1
[36] = Biodistribution in intestine of BALB/c nu/nu mouse xenografted with human MDA-MB-231 cells at 7.4 kBq, iv using [125I] labeled compound measured after 180 mins by gamma counter method; assay type: ADME, organism-based; conditions: in vivo, 3 h; in short: as §1

CCCN1CCC(C(=O)N(C)Cc2cc(Cl)cc(-c3cc(-c4cc(C(F)(F)F)ccc4[125I])c(C#N)c(=O)[nH]3)c2O)CC1
Drug uptake [1]: 25.3 % ID/g
Drug uptake [2]: 0.99 % ID/g
Drug uptake [3]: 1.43 % ID/g
Drug uptake [4]: 1.36 % ID/g
Drug uptake [5]: 3.54 % ID/g
Drug uptake [6]: 1.1 % ID/g
Drug uptake [7]: 0.53 % ID/g
Drug uptake [8]: 1.22 % ID/g
Drug uptake [9]: 10.01 % ID/g
Drug uptake [10]: 0.05 % ID/g
Drug uptake [11]: 10.1 % ID/g
Drug uptake [12]: 0.29 % ID/g
Drug uptake [13]: 0.51 % ID/g
Drug uptake [14]: 2.25 % ID/g
Drug uptake [15]: 6.21 % ID/g
Drug uptake [16]: 0.42 % ID/g
Drug uptake [17]: 0.55 % ID/g
Drug uptake [18]: 0.07 % ID/g
Drug uptake [19]: 2.22 % ID/g
Drug uptake [20]: 16.3 % ID/g
Drug uptake [21]: 0.61 % ID/g
Drug uptake [22]: 5.33 % ID/g
Drug uptake [23]: 1.5 % ID/g
Drug uptake [24]: 0.51 % ID/g
Drug uptake [25]: 2.27 % ID/g
Drug uptake [26]: 1.35 % ID/g
Drug uptake [27]: 5.68 % ID/g
Drug uptake [28]: 0.65 % ID/g
Drug uptake [29]: 0.71 % ID/g
Drug uptake [30]: 0.72 % ID/g
Drug uptake [31]: 0.06 % ID/g
Drug uptake [32]: 0.84 % ID/g
Drug uptake [33]: 0.33 % ID/g
Drug uptake [34]: 0.63 % ID/g
Drug uptake [35]: 3.02 % ID/g
Drug uptake [36]: 21.5 % ID/g
